The text below walks through data of ChEMBL document CHEMBL5150070, “Tricyclic SpiroLactams Kill Mycobacteria In Vitro and In Vivo by Inhibiting Type II NADH Dehydrogenases” (J Med Chem, 2022).

Assay [1] deals with T1, Type II NADH:quinone oxidoreductase NdhA (Mycobacterium tuberculosis, UniProt P95200).
T1 sequence (P95200 whole entry): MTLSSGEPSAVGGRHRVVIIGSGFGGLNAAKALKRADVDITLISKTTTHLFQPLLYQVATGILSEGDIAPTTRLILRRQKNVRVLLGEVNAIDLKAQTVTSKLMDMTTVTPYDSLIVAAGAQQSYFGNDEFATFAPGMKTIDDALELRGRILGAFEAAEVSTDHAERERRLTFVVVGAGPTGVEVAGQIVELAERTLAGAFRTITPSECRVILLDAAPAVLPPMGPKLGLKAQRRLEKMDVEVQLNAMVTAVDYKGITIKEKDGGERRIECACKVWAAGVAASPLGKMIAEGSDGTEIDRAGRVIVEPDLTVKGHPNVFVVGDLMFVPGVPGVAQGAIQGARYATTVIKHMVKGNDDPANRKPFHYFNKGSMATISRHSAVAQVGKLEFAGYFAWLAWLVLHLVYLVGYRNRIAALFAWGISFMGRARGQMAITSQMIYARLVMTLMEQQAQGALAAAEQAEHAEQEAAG
Nature of the assay: Inhibition of Mycobacterium smegmatis MC2 155 recombinant ndhA assessed as rate of NADH oxidation in the presence of an electron acceptor menadione. More on the design: species or system Mycolicibacterium smegmatis.

For assay [2], the system named is Mycobacterium tuberculosis. As to the kind of experiment: Bactericidal activity against Non-replicating Mycobacterium tuberculosis ss18b-lux assessed as bacterial killing by measuring CFU after 1 week. It counts as functional, organism-based. The settings on record: time 1.0 weeks, DDE = dose-dependent effect. In a few lines:
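Streptomycin-dependent 18b-lux starved of streptomycin for 14 days (OD600 reset to 0.2 on days 7 and 13) to become non-replicating. Diluted to OD600 0.15 on dispensed compound and held at 37°C. On day 7, active wells plated on 7H11-OADC with 50 µg/mL streptomycin and incubated up to 8 weeks for cfu.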

Assay [3] deals with Mycobacterium tuberculosis. Nature of the assay: Antimycobacterial activity against Mycobacterium tuberculosis H37Rv infected in human A-THP1 macrophages assessed as viability of infected macrophages incubated for 96 hrs by fluorescence microplate assay. It counts as functional, organism-based. The gist of the method: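 THP-1 cells differentiated with 50 ng/mL PMA for 72 h, infected with log-phase H37Rv (MOI 10, 2 h), and extracellular bacteria killed with 50 µg/mL amikacin for 1 h. Cells detached and seeded at 5×10⁵/mL in RPMI-10% FBS with PMA onto pre-dispensed compound, 96 h at 37°C, 5% CO₂. Macrophage viability by 0.05% resazurin fluorescence.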

For assay [4], the system named is Mycobacterium tuberculosis. Nature of the assay: Bactericidal activity against Non-replicating Mycobacterium tuberculosis ss18b-lux model assessed as decrease in luminescence at 10 to 10000 nM. The settings on record: dose 10-10000 nM, TDE = time-dependent effect. It counts as functional, organism-based. In a few lines: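 Non-replicating streptomycin-starved 18b-lux (14-day starvation) diluted to OD600 0.15 in white 96-well plates with compound and incubated at 37°C. Luminescence read on days 1, 2, 5 and 7 and expressed relative to no-antibiotic controls (n ≥ 3).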

For assay [5], the system named is Mycobacterium tuberculosis. Nature of the assay: Antibiotic activity against Mycobacterium tuberculosis H37Rv assessed as reduction in bacterial cell growth by measuring resazurin reduction incubated for 6 days by fluorescence microplate based assay. It counts as functional. The settings on record: 144 h, time 6 day.

Values after ≈ are worked out from the molar mass of the structure shown.

Turning to `CC(C)[C@H]1CO[C@]23CCN(Cc4ccc(C(F)(F)F)cc4)C[C@H]2CCC(=O)N13`, the IC50 in assay [1] amounted to 59 nM; in assay [3] it was 460 nM. Moreover, the Activity entry in assay [2] is “Dde”; in assay [4] it was “Tde”. Further, in assay [5], the MIC came out at 0.1 µM (≈ 0.0396 µg/mL).
